{"source": "paper PMC7935732", "about": "(Targeted Oncology, 2021)", "key": {"[1]": {"tested_on": "Chinese patients with advanced and/or metastatic cancers", "test": "Safety and tolerability", "assay_type": "in vivo, human", "conditions": "for Embolism TEAE / Hyponatraemia TEAE / Leukopenia (white blood cell count decreased) TEAE / Lung infection TEAE / Malaise TEAE / Muscular weakness TEAE / Neutropenia (neutrophil count decreased) TEAE / Patients with ≥ 1 TEAE of Grade ≥ 3 / Thrombocytopenia (platelet count decreased) TEAE / Vomiting TEAE / Anemia TEAE / Blood bilirubin increased TEAE / Diarrhea TEAE: Grade 4", "how_it_was_run": "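Safety set: all patients with ≥ 1 dose. Patient-reported AEs were collected during treatment; chemistry, hematology and urinalysis were done at protocol time points. Laboratory and non-laboratory AEs were graded by CTCAE v4.0 and summarized by cohort.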"}, "breast cancer": {"tested_on": "breast cancer", "conditions": "larger population, including MONARCH plus; cited from earlier work"}, "[2]": {"test": "Plasma pharmacokinetics, LC-MS/MS, non-compartmental analysis", "assay_type": "in vivo, human", "conditions": "for CL/F / RAUC (accumulation ratio for AUC0–12): abemaciclib, geometric mean (% CV); for half-life / Cmax / AUC(0-inf) / AUC(0-t) / Vd/F: human, plasma; for Cmax: Mean abemaciclib Cmax", "how_it_was_run": "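Oral test compound, 150 or 200 mg. Plasma was sampled at 1–72 h after a single dose (Cycle 1 Day 1) and at 1–24 h after twice-daily dosing (Day 31), with doses held during sampling. Parent and two major active metabolites were measured by validated LC-MS/MS. Non-compartmental analysis; total active analytes summed. RAUC compares steady-state AUC0–12 with single-dose values. Descriptive statistics by dose.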"}}, "note": "Marks after values point to notes of the source that are not given here.", "data": [{"smiles": "CCN1CCN(Cc2ccc(Nc3ncc(F)c(-c4cc(F)c5nc(C)n(C(C)C)c5c4)n3)nc2)CC1", "note": "[abemaciclib]", "values": [{"measurement": "Embolism TEAE", "setting": "[1]; 150 mg (n = 12)", "result": "0 n (%)"}, {"measurement": "Hyponatraemia TEAE", "setting": "[1]; 150 mg (n = 12)", "result": "0 n (%)"}, {"measurement": "Leukopenia (white blood cell count decreased) TEAE", "setting": "[1]; 150 mg (n = 12)", "result": "0 n (%)"}, {"measurement": "Lung infection TEAE", "setting": "[1]; 150 mg (n = 12)", "result": "0 n (%)"}, {"measurement": "Malaise TEAE", "setting": "[1]; 150 mg (n = 12)", "result": "0 n (%)"}, {"measurement": "Muscular weakness TEAE", "setting": "[1]; 150 mg (n = 12)", "result": "0 n (%)"}, {"measurement": "Neutropenia (neutrophil count decreased) TEAE", "setting": "[1]; 150 mg (n = 12)", "result": "0 n (%)"}, {"measurement": "Patients with ≥ 1 TEAE of Grade ≥ 3", "setting": "[1]; 150 mg (n = 12)", "result": "1 (8.3) n (%)"}, {"measurement": "Thrombocytopenia (platelet count decreased) TEAE", "setting": "[1]; 150 mg (n = 12)", "result": "1 (8.3) n (%)"}, {"measurement": "Vomiting TEAE", "setting": "[1]; 150 mg (n = 12)", "result": "1 (8.3) n (%)"}, {"measurement": "Anemia TEAE", "setting": "[1]; 200 mg (n = 13)", "result": "0 n (%)"}, {"measurement": "Blood bilirubin increased TEAE", "setting": "[1]; 200 mg (n = 13)", "result": "0 n (%)"}, {"measurement": "Diarrhea TEAE", "setting": "[1]; 200 mg (n = 13)", "result": "0 n (%)"}, {"measurement": "Embolism TEAE", "setting": "[1]; 200 mg (n = 13)", "result": "3 (23.1) n (%)"}, {"measurement": "Hyponatraemia TEAE", "setting": "[1]; 200 mg (n = 13)", "result": "0 n (%)"}, {"measurement": "Leukopenia (white blood cell count decreased) TEAE", "setting": "[1]; 200 mg (n = 13)", "result": "0 n (%)"}, {"measurement": "Lung infection TEAE", "setting": "[1]; 200 mg (n = 13)", "result": "0 n (%)"}, {"measurement": "Malaise TEAE", "setting": "[1]; 200 mg (n = 13)", "result": "0 n (%)"}, {"measurement": "Muscular weakness TEAE", "setting": "[1]; 200 mg (n = 13)", "result": "0 n (%)"}, {"measurement": "Neutropenia (neutrophil count decreased) TEAE", "setting": "[1]; 200 mg (n = 13)", "result": "0 n (%)"}, {"measurement": "Patients with ≥ 1 TEAE of Grade ≥ 3", "setting": "[1]; 200 mg (n = 13)", "result": "3 (23.1) n (%)"}, {"measurement": "Thrombocytopenia (platelet count decreased) TEAE", "setting": "[1]; 200 mg (n = 13)", "result": "0 n (%)"}, {"measurement": "Vomiting TEAE", "setting": "[1]; 200 mg (n = 13)", "result": "0 n (%)"}, {"measurement": "Anemia TEAE", "setting": "[1]; Total (n = 25)", "result": "0 n (%)"}, {"measurement": "Blood bilirubin increased TEAE", "setting": "[1]; Total (n = 25)", "result": "0 n (%)"}, {"measurement": "Diarrhea TEAE", "setting": "[1]; Total (n = 25)", "result": "0 n (%)"}, {"measurement": "Hyponatraemia TEAE", "setting": "[1]; Total (n = 25)", "result": "0 n (%)"}, {"measurement": "Leukopenia (white blood cell count decreased) TEAE", "setting": "[1]; Total (n = 25)", "result": "0 n (%)"}, {"measurement": "Lung infection TEAE", "setting": "[1]; Total (n = 25)", "result": "0 n (%)"}, {"measurement": "Malaise TEAE", "setting": "[1]; Total (n = 25)", "result": "0 n (%)"}, {"measurement": "Muscular weakness TEAE", "setting": "[1]; Total (n = 25)", "result": "0 n (%)"}, {"measurement": "Neutropenia (neutrophil count decreased) TEAE", "setting": "[1]; Total (n = 25)", "result": "0 n (%)"}, {"measurement": "Patients with ≥ 1 TEAE of Grade ≥ 3", "setting": "[1]; Total (n = 25)", "result": "4 (16.0) n (%)"}, {"measurement": "Thrombocytopenia (platelet count decreased) TEAE", "setting": "[1]; Total (n = 25)", "result": "1 (4.0) n (%)"}, {"measurement": "Vomiting TEAE", "setting": "[1]; Total (n = 25)", "result": "1 (4.0) n (%)"}, {"measurement": "Alanine aminotransferase increased, TEAE any grade", "setting": "[1]; Total (n = 25)", "result": "7 (28.0) n (%)"}, {"measurement": "Anemia, TEAE any grade", "setting": "[1]; Total (n = 25)", "result": "12 (48.0) n (%)"}, {"measurement": "Bilirubin increased, TEAE any grade", "setting": "[1]; Total (n = 25)", "result": "5 (20.0) n (%)"}, {"measurement": "Blood creatinine increased, TEAE any grade", "setting": "[1]; Total (n = 25)", "result": "14 (56.0) n (%)"}, {"measurement": "Cough, TEAE any grade", "setting": "[1]; Total (n = 25)", "result": "8 (32.0) n (%)"}, {"measurement": "Decreased appetite, TEAE any grade", "setting": "[1]; Total (n = 25)", "result": "15 (60.0) n (%)"}, {"measurement": "Diarrhea, TEAE any grade", "setting": "[1]; Total (n = 25)", "result": "20 (80.0) n (%)"}, {"measurement": "Leukopenia (white blood cell count decreased), TEAE any grade", "setting": "[1]; Total (n = 25)", "result": "16 (64.0) n (%)"}, {"measurement": "Localized edema, TEAE any grade", "setting": "[1]; Total (n = 25)", "result": "5 (20.0) n (%)"}, {"measurement": "Malaise, TEAE any grade", "setting": "[1]; Total (n = 25)", "result": "13 (52.0) n (%)"}, {"measurement": "Nausea, TEAE any grade", "setting": "[1]; Total (n = 25)", "result": "9 (36.0) n (%)"}, {"measurement": "Neutropenia (neutrophil count decreased), TEAE any grade", "setting": "[1]; Total (n = 25)", "result": "19 (76.0) n (%)"}, {"measurement": "Patients with ≥ 1 TEAE (any grade)", "setting": "[1]; Total (n = 25)", "result": "25 (100.0) n (%)"}, {"measurement": "Thrombocytopenia (platelet count decreased), TEAE any grade", "setting": "[1]; Total (n = 25)", "result": "11 (44.0) n (%)"}, {"measurement": "Vomiting, TEAE any grade", "setting": "[1]; Total (n = 25)", "result": "8 (32.0) n (%)"}, {"measurement": "Discontinuation of study treatment due to diarrhea or neutropenia", "setting": "[1]; all treated patients", "result": "No patient discontinued"}, {"measurement": "ECG data or vital signs findings", "setting": "[1]; all treated patients", "result": "No clinically meaningful findings"}, {"measurement": "Febrile neutropenia", "setting": "[1]; all treated patients", "result": "No febrile neutropenia was reported"}, {"measurement": "Diarrhea Grade 4 or 5", "setting": "[1]; all treated patients (n = 25)", "result": "not reported"}, {"measurement": "Diarrhea of Grade 3", "setting": "[1]; all treated patients (n = 25)", "result": 4, "unit": "patients"}, {"measurement": "Patients reporting at least one TEAE of any grade", "setting": "[1]; all treated patients (n = 25)", "result": 100, "unit": "%"}, {"measurement": "Patients who died on treatment due to AE (respiratory failure)", "setting": "[1]; all treated patients (n = 25)", "result": 4.0, "unit": "%"}, {"measurement": "Patients who discontinued treatment due to AEs", "setting": "[1]; all treated patients (n = 25)", "result": 16, "unit": "%"}, {"measurement": "Patients with TEAE of Grade 4 in severity", "setting": "[1]; all treated patients (n = 25)", "result": 16.0, "unit": "%"}, {"measurement": "Thrombocytopenia TEAE of Grade ≥ 3", "setting": "[1]; all treated patients (n = 25)", "result": 24, "unit": "%"}, {"measurement": "Neutropenia TEAE of Grade ≥ 3", "setting": "[1]; all treated patients (n = 25), all Grade 3", "result": 32, "unit": "%"}, {"measurement": "Patients reporting serious adverse events (SAEs)", "setting": "[1]; in total (n = 25)", "result": 24.0, "unit": "%"}, {"measurement": "Patients with 3 or more episodes of diarrhea", "setting": "[1]; of the 20 patients experiencing diarrhea", "result": 7, "unit": "patients"}, {"measurement": "Incidence of embolism", "setting": "breast cancer", "result": "less than 5%"}, {"measurement": "CL/F", "setting": "[2]; single oral dose 150 mg (C1D1), N 12", "result": "22.1 (63) L/h"}, {"measurement": "CL/F", "setting": "[2]; single oral dose 200 mg (C1D1), N 13", "result": "26.4 (74) L/h"}, {"measurement": "RAUC (accumulation ratio for AUC0–12)", "setting": "[2]; steady state (C1D31) 150 mg every 12 h, n = 5", "result": "1.57 (106)^b"}, {"measurement": "RAUC (accumulation ratio for AUC0–12)", "setting": "[2]; steady state (C1D31) 200 mg every 12 h, N 10", "result": "2.10 (69)"}, {"measurement": "half-life", "setting": "[2]; oral, 200 mg", "result": "~24", "unit": "h"}, {"measurement": "Cmax", "setting": "[2]; oral, 200 mg, after multiple doses of 150 or 200 mg", "result": "260 to 320", "unit": "ng/mL"}, {"measurement": "Cmax", "setting": "[2]; oral, after a single dose", "result": 200, "unit": "ng/mL"}, {"measurement": "AUC(0-inf)", "setting": "[2]; po, 150 mg", "result": 6790, "unit": "ng·h/mL"}, {"measurement": "AUC(0-t)", "setting": "[2]; po, 150 mg", "result": 1700, "unit": "ng·h/mL"}, {"measurement": "Vd/F", "setting": "[2]; po, 150 mg", "result": 767, "unit": "L"}, {"measurement": "half-life", "setting": "[2]; po, 150 mg", "result": 22.4, "unit": "h"}, {"measurement": "AUC(0-inf)", "setting": "[2]; po, 200 mg", "result": 7580, "unit": "ng·h/mL"}, {"measurement": "AUC(0-t)", "setting": "[2]; po, 200 mg", "result": 1740, "unit": "ng·h/mL"}, {"measurement": "Vd/F", "setting": "[2]; po, 200 mg", "result": 955, "unit": "L"}, {"measurement": "half-life", "setting": "[2]; po, 200 mg", "result": 22.8, "unit": "h"}]}]}
